In brackets after ≈: the same amount, converted by molar mass.
Assays:
Staphylococcus aureus [1] = experiment: Antibacterial activity against Staphylococcus aureus ACH-0129 isolate with gyrA Ser84Leu, Glu88Val and grlA Ser80Phe, Ala116Val mutant assessed as doubling time of bacterial growth at 1 ug/ml; format: functional
Method in brief: (§1)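 Overnight cultures in MH or Mueller-Hinton II medium at 37°C with aeration were diluted to OD625 of about 0.05. Turbidity was read every 30 min over the first 7 h. Doubling time was estimated from log OD625 versus time growth curves.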

Staphylococcus aureus [2] = experiment: Antibacterial activity against Staphylococcus aureus ATCC 29213 after 24 hrs by broth microdilution method; format: functional; details: ATCC 29213, 24 h
Method in brief: (§2)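 Broth microdilution per CLSI guidelines. MIC taken as the lowest concentration preventing visible growth at 24 h. Each MIC determined at least twice.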

Staphylococcus aureus [3] = experiment: Antibacterial activity against Staphylococcus aureus ACH-0203 isolate with gyrA Ser84Leu and grlA Ser80Phe, Ala116Val mutant after 24 hrs by broth microdilution method; format: functional; method in brief: as §2
Staphylococcus aureus [4] = experiment: (§3) Antibacterial activity against Staphylococcus aureus ACH-0129 isolate with gyrA Ser84Leu, Glu88Val and grlA Ser80Phe, Ala116Val mutant after 24 hrs by broth microdilution method; format: functional
Staphylococcus aureus [5] = experiment: Antibacterial activity against Staphylococcus aureus ACH-0186 isolate with gyrA Ser84Leu and grlA Ser80Phe mutant assessed as doubling time of bacterial growth at 1 ug/ml; format: functional; method in brief: as §1
Staphylococcus aureus [6] = experiment: as §3; format: functional; remark: listed apart in the source
[7] = Inhibition of Staphylococcus aureus wild-type topoisomerase 4 decatenation activity assessed as unlinking of DNA microcircles from kinetoplast DNA
Method in brief: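 S. aureus topo IV reconstituted from His-purified recombinant GrlA and GrlB (E. coli BL21(DE3)pLysS expression), mixed 1:1 molar on ice 10 min. 0.1 μg catenated kDNA with 2 U enzyme, 30 min at 37°C in 1 mM ATP, 5 mM DTT, 5 mM MgCl2, 50 μg/ml BSA, 50 mM Tris-HCl pH 7.5, 250 mM potassium glutamate. Products on 1% agarose gel, ethidium-stained, quantitated; IC50 by nonlinear regression.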

Staphylococcus aureus [8] = experiment: Antibacterial activity against Staphylococcus aureus BSA678 isolate with gyrA Ser84Leu, Ser85Pro and grlA Ser80Phe, Glu84Lys mutant after 24 hrs by broth microdilution method
Staphylococcus aureus [9] = experiment: Antibacterial activity against Staphylococcus aureus ATCC 29213 assessed as doubling time of bacterial growth at 1 ug/ml; format: functional; method in brief: as §1
DNA gyrase subunit A = DNA gyrase subunit A (Staphylococcus aureus, UniProt P20831, S84L); experiment: Inhibition of Staphylococcus aureus DNA gyrase gyrA S84L mutant supercoiling activity assessed as effect on conversion of relaxed pBR322 DNA to supercoiled form
Staphylococcus aureus [10] = experiment: Antibacterial activity against Staphylococcus aureus ACH-0130 isolate with gyrA Ser84Leu, Glu88Val and grlA Ser80Phe, Ala116Val mutant assessed as doubling time of bacterial growth at 1 ug/ml; format: functional; method in brief: as §1
Staphylococcus aureus [11] = experiment: Antibacterial activity against Staphylococcus aureus ACH-0206 isolate with gyrA Ser84Leu mutant after 24 hrs by broth microdilution method; format: functional; method in brief: as §2
Staphylococcus aureus [12] = experiment: Antibacterial activity against Staphylococcus aureus ACH-0231 isolate with gyrA Ser84Leu, Glu88Lys and grlA Ser80Tyr, Glu84Gly mutant after 24 hrs by broth microdilution method; format: functional
Staphylococcus aureus [13] = experiment: Antibacterial activity against Staphylococcus aureus ACH-0216 isolate with grlA Ser80Phe mutant after 24 hrs by broth microdilution method; format: functional; method in brief: as §2
Staphylococcus aureus [14] = experiment: Antibacterial activity against Staphylococcus aureus ACH-0201 isolate with gyrA Ser84Leu, Glu88Val and grlA Ser80Phe, Ala116Val mutant after 24 hrs by broth microdilution method; format: functional
Staphylococcus aureus [15] = experiment: Antibacterial activity against Staphylococcus aureus ATCC 33591 isolate after 24 hrs by broth microdilution method; format: functional; details: ATCC 33591, 24 h; method in brief: as §2
Staphylococcus aureus [16] = experiment: Antibacterial activity against Staphylococcus aureus NY2746 isolate with gyrA Ser84Leu and grlA Ser80Phe mutant assessed as doubling time of bacterial growth at 1 ug/ml; format: functional; method in brief: as §1
Staphylococcus aureus [17] = experiment: Antibacterial activity against Staphylococcus aureus ACH-0218 isolate with grlA Glu84Lys mutant after 24 hrs by broth microdilution method; format: functional; method in brief: as §2
Staphylococcus aureus [18] = experiment: Antibacterial activity against Staphylococcus aureus BSA678 isolate with gyrA Ser84Leu, Ser85Pro and grlA Ser80Phe, Glu84Lys mutant assessed as doubling time of bacterial growth at 1 ug/ml
Staphylococcus aureus [19] = experiment: Antibacterial activity against Staphylococcus aureus BSA643 isolate with gyrA Ser84Leu and grlA Ser80Tyr, Glu84Gly mutant assessed as doubling time of bacterial growth at 1 ug/ml; format: functional; method in brief: as §1
Staphylococcus aureus [20] = experiment: Antibacterial activity against Staphylococcus aureus ACH-0192 isolate with gyrA Ser84Leu and grlA Ser80Phe, Ala116Val mutant assessed as doubling time of bacterial growth at 1 ug/ml; format: functional; method in brief: as §1
Staphylococcus aureus [21] = experiment: Antibacterial activity against Staphylococcus aureus ACH-0203 isolate with gyrA Ser84Leu and grlA Ser80Phe, Ala116Val mutant assessed as doubling time of bacterial growth at 1 ug/ml; format: functional; method in brief: as §1
Staphylococcus aureus [22] = experiment: Antibacterial activity against Staphylococcus aureus ACH-0201 isolate with gyrA Ser84Leu, Glu88Val and grlA Ser80Phe, Ala116Val mutant assessed as doubling time of bacterial growth at 1 ug/ml; format: functional; method in brief: as §1
Staphylococcus aureus [23] = experiment: Antibacterial activity against Staphylococcus aureus ATCC 700699 isolate with gyrA Ser84Leu, Glu409Lys and grlA Ser80Phe mutant assessed as doubling time of bacterial growth at 1 ug/ml; format: functional; method in brief: as §1
Staphylococcus aureus [24] = experiment: Antibacterial activity against Staphylococcus aureus ACH-0141 isolate with gyrA Ser84Leu, Glu88Val and grlA Ser80Phe, Ala116Val mutant after 24 hrs by broth microdilution method; format: functional
Staphylococcus aureus [25] = experiment: Antibacterial activity against Staphylococcus aureus ACH-0204 isolate with gyrA Ser84Leu mutant after 24 hrs by broth microdilution method; format: functional; method in brief: as §2
Staphylococcus aureus [26] = experiment: Antibacterial activity against Staphylococcus aureus ACH-0210 isolate with gyrA Ser84Leu and grlA Ser80Phe mutant after 24 hrs by broth microdilution method; format: functional
Staphylococcus aureus [27] = experiment: Antibacterial activity against Staphylococcus aureus ACH-0126 isolate with gyrA Ser84Leu and grlA Ser80Phe mutant after 24 hrs by broth microdilution method; format: functional
[28] = Inhibition of Staphylococcus aureus […] topoisomerase 4 grlA S80F mutant decatenation activity assessed as unlinking of DNA microcircles from kinetoplast DNA
Method in brief: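 Recombinant S. aureus GrlA (Ser80Phe) and GrlB were mixed 1:1 molar on ice for 10 min. kDNA (0.1 μg) with 2 U enzyme, 30 min at 37°C, in 1 mM ATP, 5 mM MgCl2, 250 mM K-glutamate, 50 mM Tris pH 7.5. Reactions stopped with EDTA, run on 1% agarose-TBE and ethidium-stained, minicircles quantitated. IC50 by nonlinear regression.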

Staphylococcus aureus [29] = experiment: Antibacterial activity against Staphylococcus aureus ACH-0141 isolate with gyrA Ser84Leu, Glu88Val and grlA Ser80Phe, Ala116Val mutant assessed as doubling time of bacterial growth at 1 ug/ml; format: functional; method in brief: as §1
Staphylococcus aureus [30] = experiment: Antibacterial activity against Staphylococcus aureus ACH-0186 isolate with gyrA Ser84Leu and grlA Ser80Phe, Ala116Val mutant after 24 hrs by broth microdilution method; format: functional
Staphylococcus aureus [31] = experiment: Antibacterial activity against Staphylococcus aureus ACH-0192 isolate with gyrA Ser84Leu and grlA Ser80Phe, Ala116Val mutant after 24 hrs by broth microdilution method; format: functional
Staphylococcus aureus [32] = experiment: Antibacterial activity against Staphylococcus aureus ACH-0221 isolate with gyrA Ser84Leu mutant after 24 hrs by broth microdilution method; format: functional; method in brief: as §2
Staphylococcus aureus [33] = experiment: Antibacterial activity against Staphylococcus aureus ATCC 700699 isolate with gyrA Ser84Leu, Glu409Lys and grlA Ser80Phe mutant after 24 hrs by broth microdilution method; format: functional; details: ATCC 700699, 24 h
Staphylococcus aureus [34] = experiment: Antibacterial activity against Staphylococcus aureus ACH-0126 isolate with gyrA Ser84Leu and grlA Ser80Phe mutant assessed as doubling time of bacterial growth at 1 ug/ml; format: functional; method in brief: as §1
Staphylococcus aureus [35] = experiment: Antibacterial activity against Staphylococcus aureus BSA643 isolate with gyrA Ser84Leu and grlA Ser80Tyr, Glu84Gly mutant after 24 hrs by broth microdilution method; format: functional
Staphylococcus aureus [36] = experiment: Antibacterial activity against Staphylococcus aureus ACH-0231 isolate with gyrA Ser84Leu, Glu88Lys and grlA Ser80Tyr, Glu84Gly mutant assessed as doubling time of bacterial growth at 1 ug/ml; format: functional; method in brief: as §1
Staphylococcus aureus [37] = experiment: Antibacterial activity against Staphylococcus aureus NY2746 isolate with gyrA Ser84Leu and grlA Ser80Phe mutant after 24 hrs by broth microdilution method; format: functional

Compound: COc1c(-c2ccnc(C)c2)c(F)cc2c(=O)c3c(=O)[nH]sc3n(C3CC3)c12
- Time (Staphylococcus aureus [1]): 40 min
- MIC (Staphylococcus aureus [2]): 4 ng/mL (≈ 0.0101 µM)
- MIC (Staphylococcus aureus [3]): 1 µg/mL (≈ 2.52 µM)
- MIC (Staphylococcus aureus [4]): 0.5 µg/mL (≈ 1.26 µM)
- Time (Staphylococcus aureus [5]): 34 min
- MIC (Staphylococcus aureus [6]): 0.5 µg/mL (≈ 1.26 µM)
- IC50 [7]: 1000 nM
- MIC (Staphylococcus aureus [8]): 0.5 µg/mL (≈ 1.26 µM)
- Time (Staphylococcus aureus [9]): 30 min
- IC50 (DNA gyrase subunit A): 52.3 µM
- Time (Staphylococcus aureus [10]): 52 min
- MIC (Staphylococcus aureus [11]): 0.015 µg/mL (≈ 0.0377 µM)
- MIC (Staphylococcus aureus [12]): 2 µg/mL (≈ 5.03 µM)
- MIC (Staphylococcus aureus [13]): 8 ng/mL (≈ 0.0201 µM)
- MIC (Staphylococcus aureus [14]): 2 µg/mL (≈ 5.03 µM)
- MIC (Staphylococcus aureus [15]): 4 ng/mL (≈ 0.0101 µM)
- Time (Staphylococcus aureus [16]): 33 min
- MIC (Staphylococcus aureus [17]): 8 ng/mL (≈ 0.0201 µM)
- Time (Staphylococcus aureus [18]): 42 min
- Time (Staphylococcus aureus [19]): 38 min
- Time (Staphylococcus aureus [20]): 121 min
- Time (Staphylococcus aureus [21]): 338 min
- Time (Staphylococcus aureus [22]): 180 min
- Time (Staphylococcus aureus [23]): 39 min
- MIC (Staphylococcus aureus [24]): 2 µg/mL (≈ 5.03 µM)
- MIC (Staphylococcus aureus [25]): 0.016 µg/mL (≈ 0.0403 µM)
- MIC (Staphylococcus aureus [26]): 0.125 µg/mL (≈ 0.315 µM)
- MIC (Staphylococcus aureus [27]): 0.125 µg/mL (≈ 0.315 µM)
- IC50 [28]: 15.8 µM
- Time (Staphylococcus aureus [29]): 340 min
- MIC (Staphylococcus aureus [30]): 0.5 µg/mL (≈ 1.26 µM)
- MIC (Staphylococcus aureus [31]): 0.5 µg/mL (≈ 1.26 µM)
- MIC (Staphylococcus aureus [32]): 0.03 µg/mL (≈ 0.0755 µM)
- MIC (Staphylococcus aureus [33]): 0.25 µg/mL (≈ 0.629 µM)
- Time (Staphylococcus aureus [34]): 34 min
- MIC (Staphylococcus aureus [35]): 0.125 µg/mL (≈ 0.315 µM)
- Time (Staphylococcus aureus [36]): 35 min
- MIC (Staphylococcus aureus [37]): 0.25 µg/mL (≈ 0.629 µM)

Compound: COc1c(-c2cc(C)nc(C)c2)c(F)cc2c(=O)c3c(=O)[nH]sc3n(C3CC3)c12
- MIC (Staphylococcus aureus [2]): 4 ng/mL (≈ 0.00972 µM)
- MIC (Staphylococcus aureus [3]): 1 µg/mL (≈ 2.43 µM)
- MIC (Staphylococcus aureus [4]): 0.5 µg/mL (≈ 1.22 µM)
- MIC (Staphylococcus aureus [6]): 0.5 µg/mL (≈ 1.22 µM)
- IC50 [7]: 800 nM
- MIC (Staphylococcus aureus [8]): 0.5 µg/mL (≈ 1.22 µM)
- IC50 (DNA gyrase subunit A): 21.5 µM
- MIC (Staphylococcus aureus [11]): 0.015 µg/mL (≈ 0.0365 µM)
- MIC (Staphylococcus aureus [12]): 1 µg/mL (≈ 2.43 µM)
- MIC (Staphylococcus aureus [13]): 8 ng/mL (≈ 0.0194 µM)
- MIC (Staphylococcus aureus [14]): 1 µg/mL (≈ 2.43 µM)
- MIC (Staphylococcus aureus [15]): 4 ng/mL (≈ 0.00972 µM)
- MIC (Staphylococcus aureus [17]): 4 ng/mL (≈ 0.00972 µM)
- MIC (Staphylococcus aureus [24]): 2 µg/mL (≈ 4.86 µM)
- MIC (Staphylococcus aureus [25]): 0.016 µg/mL (≈ 0.0389 µM)
- MIC (Staphylococcus aureus [26]): 0.125 µg/mL (≈ 0.304 µM)
- MIC (Staphylococcus aureus [27]): 0.125 µg/mL (≈ 0.304 µM)
- IC50 [28]: 9.3 µM
- MIC (Staphylococcus aureus [30]): 0.25 µg/mL (≈ 0.608 µM)
- MIC (Staphylococcus aureus [31]): 1 µg/mL (≈ 2.43 µM)
- MIC (Staphylococcus aureus [32]): 0.03 µg/mL (≈ 0.0729 µM)
- MIC (Staphylococcus aureus [33]): 0.125 µg/mL (≈ 0.304 µM)
- MIC (Staphylococcus aureus [35]): 0.125 µg/mL (≈ 0.304 µM)
- MIC (Staphylococcus aureus [37]): 0.25 µg/mL (≈ 0.608 µM)
